Data set [1] is described as follows: Selectivity index, ratio of TC50 for human TZM-b1 cells to IC50 for HIV2 KR X3 infected in human TZM-b1 cells. The data set is classed as toxicity, cell-based. Conditions: TZM-b1 cells infected with HIV2 KR X3, read-out: Selectivity Index. Summed up:
(§1)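 TC50 from 2-day CytoTox-Glo viability assay of compound-treated TZM-bl cells, divided by IC50 from single-round TZM-bl infection (200 TCID50 HIV-1 NL4-3 or HIV-2 KR.X3, 2-day luciferase read, 50% RLU reduction versus virus control).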

Data set [2] can be described thus: Cytotoxicity against human TZM-b1 cells after 2 days. It counts as cell-based. Conditions: read-out: TC50.
The subject of data set [3] is Human immunodeficiency virus 1. The data set can be described thus: Antiviral activity against HIV1 NL4-3 infected in human TZM-b1 cells assessed as reduction in luciferase activity after 2 days by luciferase reporter gene assay. It counts as functional, cell-based. Conditions: Human immunodeficiency virus 1, NL4-3, TZM-b1, 48 h. Summed up:
(§2)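 Single-round infection of TZM-bl cells with 200 TCID50 of virus in the presence of graded compound concentrations. After 2 days, the medium was removed and Bright Glo reagent was added to read luciferase luminescence (RLU). IC50 is the concentration giving 50% reduction of luciferase activity relative to virus control wells.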

Data set [4] is described as follows: Antiviral activity against HIV2 KR X3 infected in human TZM-b1 cells assessed as reduction in luciferase activity after 2 days by luciferase reporter gene assay. It counts as functional, cell-based, Human immunodeficiency virus type 2 (isolate KR). Particulars: Human immunodeficiency virus 2, X3, TZM-b1, 48 h. Summed up:
as §2

Data set [5] can be described thus: Selectivity index, ratio of TC50 for human TZM-b1 cells to IC50 for HIV1 NL4-3 infected in human TZM-b1 cells. The data set is classed as toxicity, cell-based. Conditions: TZM-b1 cells infected with HIV1 NL4-3, read-out: Selectivity Index. The essentials:
as §1

The nature of data set [6]: Ratio of IC50 for HIV2 KR X3 infected in human TZM-b1 cells to IC50 for HIV1 NL4-3 infected in human TZM-b1 cells. It counts as functional. Summed up:
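IC50s from single-round TZM-bl infection with 200 TCID50 HIV-1 NL4-3 or HIV-2 KR.X3, graded compound concentrations, 2-day luciferase (Bright Glo) read-out; IC50 = 50% RLU reduction versus virus control; ratio of HIV-2 to HIV-1 IC50.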

Data set [7] deals with TZM-b1. The data set can be described thus: Inhibition of HIV1 YU-2 gp120 V3 loop assessed as inhibition of HIV2 KR X3 replication in human TZM-b1 cells. The data set is classed as cell-based. Conditions: Human immunodeficiency virus type 1 (isolate YU2). The essentials: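 Single-round infection of TZM-bl cells with 200 TCID50 of HIV-2 KR.X3 chimera carrying the HIV-1 YU2 V3 loop (KR.X3-YU2/V3), in presence of graded compound concentrations. After 2 days medium removed, Bright Glo added, luciferase luminescence read; IC50 = concentration halving RLU versus virus-control wells.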

The subject of data set [8] is TZM-b1. Description: Antiviral activity against HIV2 KR X3 harboring V3 loop of HIV1 YU-2 infected in human TZM-b1 cells after 2 days by luciferase reporter gene assay. It counts as functional, cell-based. Particulars: Human immunodeficiency virus type 2 (isolate KR). Summed up: as §2
A general note: A reporter such as luciferase makes a cellular process visible.

In data set [9] the test system is HIV-1 NL4-3 (human immunodeficiency virus 1). Description: Antiviral activity against HIV1 NL4-3 infected in human TZM-b1 cells after 2 days by luciferase reporter gene assay. Conditions: Human immunodeficiency virus 1, NL4-3, TZM-b1, 48 h.
The subject of data set [10] is TZM-b1. The data set can be described thus: Antiviral activity against HIV2 KR X3 infected in human TZM-b1 cells after 2 days by luciferase reporter gene assay. Particulars: Human immunodeficiency virus type 2 (isolate KR). The data set is classed as functional, cell-based. Summed up: as §2

Structures are written as SMILES. The source made the active and inactive calls. The rule behind the calls is not given here.

Take `C=C(C)[C@@H]1CC[C@]2(C(=O)NCCCCCCCC(=O)O)CC[C@]3(C)[C@H](CC[C@@H]4[C@@]5(C)CC[C@H](O)C(C)(C)[C@@H]5CC[C@]43C)[C@@H]12`: the selectivity ratio in data set [1] was less than 2. Also, the CC50 at 48 h in [2] came out at 34.2 µM. Moreover, the IC50 in data set [3] amounted to 0.84 µM.

On to `C=C(C)[C@@H]1CC[C@]2(C(=O)NCCCCCC(=O)NCC(=O)NCC(=O)O)CC[C@]3(C)[C@H](CC[C@@H]4[C@@]5(C)CC[C@H](O)C(C)(C)[C@@H]5CC[C@]43C)[C@@H]12`, for which the IC50 is 1.7 µM in data set [4] and greater than 58 µM in data set [3]. For the same compound, in data set [2], the CC50 at 48 h is greater than 58 µM.

Regarding `C=C(C)[C@@H]1CC[C@]2(C(=O)NCCCCCNC(C)=O)CC[C@]3(C)[C@H](CC[C@@H]4[C@@]5(C)CC[C@H](O)C(C)(C)[C@@H]5CC[C@]43C)[C@@H]12`, the selectivity ratio in data set [1] and in data set [5] was less than 2 each time. Further, the CC50 at 48 h in data set [2] came to 13.9 µM.

Take `C=C(C)[C@@H]1CC[C@]2(C(=O)NCCCCCC(=O)N[C@@H](Cc3ccc(O)cc3)C(=O)O)CC[C@]3(C)[C@H](CC[C@@H]4[C@@]5(C)CC[C@H](O)C(C)(C)[C@@H]5CC[C@]43C)[C@@H]12`: the IC50 in data set [4] turned out to be 0.23 µM. Moreover, the CC50 at 48 h in data set [2] was 54.6 µM. Moreover, in data set [5], the selectivity ratio is less than 2.

For the compound `C=C(C)[C@@H]1CC[C@]2(C(=O)NCCCCCC(=O)N3CCC[C@H]3C(=O)O)CC[C@]3(C)[C@H](CC[C@@H]4[C@@]5(C)CC[C@H](O)C(C)(C)[C@@H]5CC[C@]43C)[C@@H]12`, the IC50 in data set [4] is 0.63 µM; in data set [3], 51.4 µM. Further, the CC50 at 48 h in data set [2] was greater than 60 µM.

Consider `C=C(C)[C@@H]1CC[C@]2(C(=O)NCCCCCCCC(=O)NCC(=O)O)CC[C@]3(C)[C@H](CC[C@@H]4[C@@]5(C)CC[C@H](O)C(C)(C)[C@@H]5CC[C@]43C)[C@@H]12`, for which the half-inhibitory concentration (IC50) turned out to be 0.64 µM in [4] and 0.12 µM in data set [3]. In data set [2], the CC50 at 48 h amounted to 15.8 µM.

As for `C=C(C)[C@@H]1CC[C@]2(C(=O)NCCCCC(=O)O)CC[C@]3(C)[C@H](CC[C@@H]4[C@@]5(C)CC[C@H](O)C(C)(C)[C@@H]5CC[C@]43C)[C@@H]12`, the 50% inhibitory concentration (IC50) in [4] came out at 0.17 µM; in data set [3], 32.8 µM. The CC50 at 48 h in [2] is greater than 72 µM.

`C=C(C)[C@@H]1CC[C@]2(C(=O)NCCCCCCNC(=O)CC(=O)O)CC[C@]3(C)[C@H](CC[C@@H]4[C@@]5(C)CC[C@H](O)C(C)(C)[C@@H]5CC[C@]43C)[C@@H]12`: the selectivity ratio in data set [1] was less than 2. The CC50 at 48 h in [2] stood at 34.6 µM. Further, the IC50 in data set [3] was 0.44 µM.

On to `C=C(C)[C@@H]1CC[C@]2(C(=O)NCCCCCCCC(=O)NC(CC(C)C)[C@H](O)CC(=O)O)CC[C@]3(C)[C@H](CC[C@@H]4[C@@]5(C)CC[C@H](O)C(C)(C)[C@@H]5CC[C@]43C)[C@@H]12` (single isomer, unassigned), for which the results for the IC50 in data set [4] and in data set [3] were 2.9 µM and 0.042 µM, respectively. In addition, in data set [6], the “Ratio IC50” value is given as 70. In addition, in data set [2], the CC50 at 48 h was 33.2 µM.

On to `Cc1cn([C@H]2C[C@H](N=[N+]=[N-])[C@@H](CO)O2)c(=O)[nH]c1=O` [ZIDOVUDINE], for which the 50% inhibitory concentration (IC50) in data set [4] stood at 0.069 µM.

Regarding `C=C(C)[C@@H]1CC[C@]2(C(=O)NCCCC(=O)NCC(=O)O)CC[C@]3(C)[C@H](CC[C@@H]4[C@@]5(C)CC[C@H](O)C(C)(C)[C@@H]5CC[C@]43C)[C@@H]12`, in data set [4], the half-maximal inhibitory concentration (IC50) was found to be 3.7 µM. Also, in [2], the CC50 at 48 h is greater than 67 µM. Moreover, the selectivity ratio in data set [5] is less than 2.

Take `C=C(C)[C@@H]1CC[C@]2(C(=O)NCCCCCC(=O)NCC(=O)O)CC[C@]3(C)[C@H](CC[C@@H]4[C@@]5(C)CC[C@H](O)C(C)(C)[C@@H]5CC[C@]43C)[C@@H]12`: the result in the data set on TZM-b1 [7] was Active. Besides, the Activity result in the data set on TZM-b1 [8] and in the data set with TZM-b1 [10] was “Dose-dependent effect” in each case. Further, the figures for the half-inhibitory concentration (IC50) in data set [9], in [4] and in [3] were 0.35 µM, 0.35 µM and 34.7 µM, respectively. The CC50 at 48 h in data set [2] was greater than 64 µM.

In the case of `C=C(C)[C@@H]1CC[C@]2(C(=O)NCCCCCC(=O)O)CC[C@]3(C)[C@H](CC[C@@H]4[C@@]5(C)CC[C@H](O)C(C)(C)[C@@H]5CC[C@]43C)[C@@H]12`, the half-inhibitory concentration (IC50) in [4] came out at 0.15 µM; in [3] it was 2 µM. Also, the CC50 at 48 h in [2] is greater than 70 µM.

As to `C=C(C)[C@@H]1CC[C@]2(C(=O)NCCCC(=O)O)CC[C@]3(C)[C@H](CC[C@@H]4[C@@]5(C)CC[C@H](O)C(C)(C)[C@@H]5CC[C@]43C)[C@@H]12`, the concentration for half-maximal inhibition (IC50) in [4] came out at 2.8 µM. In addition, the CC50 at 48 h in data set [2] is 31.2 µM. In addition, in data set [5], the selectivity ratio was less than 2.

Turning to `C=C(C)[C@@H]1CC[C@]2(C(=O)NCCCCCCC(=O)NCC(=O)O)CC[C@]3(C)[C@H](CC[C@@H]4[C@@]5(C)CC[C@H](O)C(C)(C)[C@@H]5CC[C@]43C)[C@@H]12`, the half-maximal inhibitory concentration (IC50) in data set [4] is 0.42 µM; in data set [3] it was 4.1 µM. The CC50 at 48 h in [2] is greater than 63 µM.

Consider `C=C(C)[C@@H]1CC[C@]2(C(=O)O)CC[C@]3(C)[C@H](CC[C@@H]4[C@@]5(C)CC[C@H](OC(=O)CC(C)(C)C(=O)O)C(C)(C)[C@@H]5CC[C@]43C)[C@@H]12` [BEVIRIMAT], for which the selectivity ratio in [1] is less than 2. Besides, in data set [2], the CC50 at 48 h was greater than 30 µM. Moreover, the concentration for half-maximal inhibition (IC50) in data set [3] is 0.13 µM.

In the case of `C=C(C)[C@@H]1CC[C@]2(C(=O)NCCCCCCCCNC(C)=O)CC[C@]3(C)[C@H](CC[C@@H]4[C@@]5(C)CC[C@H](O)C(C)(C)[C@@H]5CC[C@]43C)[C@@H]12`, in [1], the selectivity ratio is less than 2. In addition, in data set [2], the CC50 at 48 h was greater than 64 µM. In addition, the IC50 in data set [3] was determined as 0.14 µM.

For `C=C(C)[C@@H]1CC[C@]2(C(=O)NCCCCCCC(=O)O)CC[C@]3(C)[C@H](CC[C@@H]4[C@@]5(C)CC[C@H](O)C(C)(C)[C@@H]5CC[C@]43C)[C@@H]12`, the half-maximal inhibitory concentration (IC50) in data set [4] came to 4.5 µM; in data set [3], 11.1 µM. In addition, in data set [2], the CC50 at 48 h was 36.2 µM.

Turning to `C=C(C)[C@@H]1CC[C@]2(C(=O)NCCCCCCCNC(C)=O)CC[C@]3(C)[C@H](CC[C@@H]4[C@@]5(C)CC[C@H](O)C(C)(C)[C@@H]5CC[C@]43C)[C@@H]12`, the half-inhibitory concentration (IC50) in data set [9] and in data set [3] was 0.038 µM throughout. The selectivity ratio in data set [1] is less than 2. Further, the CC50 at 48 h in data set [2] was greater than 66 µM.

Regarding `C=C(C)[C@@H]1CC[C@]2(C(=O)NCCCCCC(=O)N[C@@H](C)C(=O)O)CC[C@]3(C)[C@H](CC[C@@H]4[C@@]5(C)CC[C@H](O)C(C)(C)[C@@H]5CC[C@]43C)[C@@H]12`, the IC50 is 0.37 µM in data set [4] and 48.9 µM in [3]. The CC50 at 48 h in [2] was greater than 63 µM.

For the compound `C=C(C)[C@@H]1CC[C@]2(C(=O)O)CC[C@]3(C)[C@H](CC[C@@H]4[C@@]5(C)CC[C@H](O)C(C)(C)[C@@H]5CC[C@]43C)[C@@H]12` [BETULINIC ACID], the selectivity ratio in data set [1] and in data set [5] was less than 2 throughout. Further, the CC50 at 48 h in data set [2] was greater than 80 µM.

`C=C(C)[C@@H]1CC[C@]2(C(=O)NCCCCCCNC(C)=O)CC[C@]3(C)[C@H](CC[C@@H]4[C@@]5(C)CC[C@H](O)C(C)(C)[C@@H]5CC[C@]43C)[C@@H]12`: the IC50 in data set [9] and in data set [3] was 0.027 µM in each case. In data set [1], the selectivity ratio is less than 2. Further, the CC50 at 48 h in [2] is 48.1 µM.

Consider `C=C(C)[C@@H]1CC[C@]2(C(=O)NCCCCC(=O)NCC(=O)O)CC[C@]3(C)[C@H](CC[C@@H]4[C@@]5(C)CC[C@H](O)C(C)(C)[C@@H]5CC[C@]43C)[C@@H]12`, for which the IC50 in data set [4] worked out at 2.6 µM. The CC50 at 48 h in [2] was greater than 65 µM. Besides, the selectivity ratio in data set [5] was less than 2.

The term IC50 denotes the concentration that inhibits the measured activity by half.

(Values after ChEMBL document CHEMBL1154770, “Betulinic acid derivatives as human immunodeficiency virus type 2 (HIV-2) inhibitors” (J Med Chem, 2009).)
